Results published in ChEMBL document CHEMBL3407339, “A novel series of thiazolyl-pyrazoline derivatives: synthesis and evaluation of antifungal activity, cytotoxicity and genotoxicity” (Eur J Med Chem, 2015).
≈ marks a conversion by molar mass, not a printed value.

tested on: Salmonella typhimurium; test: Mutagenicity in Salmonella typhimurium TA98 at 5 mg/ml after 48 hrs by AMES MPF assay in presence of Sprague-Dawley rat liver microsomal S9 fraction relative to baseline; type: toxicity, organism-based; conditions: salmonella enterica subsp. enterica serovar typhimurium
How it was run: (§1)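 Ames MPF fluctuation test with TA98/TA100. Overnight cultures (37 °C, 14–16 h) mixed with exposure medium; ±Aroclor-1254-induced rat liver S9 (final 4.5% v/v). Compounds in DMSO, 0.156–5 mg/mL. 90 min exposure at 37 °C, then indicator medium; 48 wells per concentration, 48 h at 37 °C, in triplicate. Yellow wells counted; fold induction over baseline (mean + 1 SD of zero-dose control).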

Compound	fold change (FC)
Fc1ccc(C2CC(c3ccc(Cl)s3)=NN2c2nc(-c3ccc(Br)cc3)cs2)cc1 (stereo not drawn)	0.81

tested on: Salmonella typhimurium; test: Mutagenicity in Salmonella typhimurium TA100 at 2.5 mg/ml after 48 hrs by AMES MPF assay in presence of Sprague-Dawley rat liver microsomal S9 fraction relative to baseline; type: toxicity, organism-based; conditions: salmonella enterica subsp. enterica serovar typhimurium; how it was run: as §1

Compound	fold change (FC)
Fc1ccc(C2CC(c3ccc(Cl)s3)=NN2c2nc(-c3ccc(Br)cc3)cs2)cc1 (stereo not drawn)	3.92

tested on: Salmonella typhimurium; test: Mutagenicity in Salmonella typhimurium TA98 at 0.625 mg/ml after 48 hrs by AMES MPF assay in presence of Sprague-Dawley rat liver microsomal S9 fraction relative to baseline; type: toxicity, organism-based; conditions: salmonella enterica subsp. enterica serovar typhimurium; how it was run: as §1

Compound	fold change (FC)
Fc1ccc(C2CC(c3ccc(Cl)s3)=NN2c2nc(-c3ccc(Br)cc3)cs2)cc1 (stereo not drawn)	0.95

tested on: Salmonella typhimurium; test: Mutagenicity in Salmonella typhimurium TA100 at 0.625 mg/ml after 48 hrs by AMES MPF assay in presence of Sprague-Dawley rat liver microsomal S9 fraction relative to baseline; type: toxicity, organism-based; conditions: salmonella enterica subsp. enterica serovar typhimurium; how it was run: as §1

Compound	fold change (FC)
Fc1ccc(C2CC(c3ccc(Cl)s3)=NN2c2nc(-c3ccc(Br)cc3)cs2)cc1 (stereo not drawn)	3.92

tested on: Candida parapsilosis; test: Antifungal activity against Candida parapsilosis NRLL Y 12696 after 48 hrs by broth microdilution assay; type: functional; conditions: Lodderomyces parapsilosis, NRLL Y 12696, 48 h
How it was run: (§2)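 Broth microdilution of DMSO stocks serially diluted in sterile water (4 to 0.0039 mg/mL). Yeasts grown on SDA at 37 °C for 24 h, suspended in double-strength PDB at 10⁵ spores/mL. Incubated at 37 °C for 48 h, then sprayed with 0.5% aqueous TTC. MIC = lowest concentration inhibiting visible growth. Ketoconazole reference.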

Compound	MIC
Fc1ccc(C2CC(c3ccc(Cl)s3)=NN2c2nc(-c3ccc(Br)cc3)cs2)cc1 (stereo not drawn)	250 µg/mL (≈ 482 µM)

tested on: Salmonella typhimurium; test: Mutagenicity in Salmonella typhimurium TA98 at 0.625 mg/ml after 48 hrs by AMES MPF assay in absence of Sprague-Dawley rat liver microsomal S9 fraction relative to baseline; type: toxicity, organism-based; conditions: salmonella enterica subsp. enterica serovar typhimurium; how it was run: as §1

Compound	fold change (FC)
Fc1ccc(C2CC(c3ccc(Cl)s3)=NN2c2nc(-c3ccc(Br)cc3)cs2)cc1 (stereo not drawn)	0

tested on: Salmonella typhimurium; test: Mutagenicity in Salmonella typhimurium TA100 at 5 mg/ml after 48 hrs by AMES MPF assay in presence of Sprague-Dawley rat liver microsomal S9 fraction relative to baseline; type: toxicity, organism-based; conditions: salmonella enterica subsp. enterica serovar typhimurium; how it was run: as §1

Compound	fold change (FC)
Fc1ccc(C2CC(c3ccc(Cl)s3)=NN2c2nc(-c3ccc(Br)cc3)cs2)cc1 (stereo not drawn)	2.54

tested on: Salmonella typhimurium; test: Mutagenicity in Salmonella typhimurium TA98 at 0.3125 mg/ml after 48 hrs by AMES MPF assay in absence of Sprague-Dawley rat liver microsomal S9 fraction relative to baseline; type: toxicity, organism-based; conditions: salmonella enterica subsp. enterica serovar typhimurium; how it was run: as §1

Compound	fold change (FC)
Fc1ccc(C2CC(c3ccc(Cl)s3)=NN2c2nc(-c3ccc(Br)cc3)cs2)cc1 (stereo not drawn)	0.32

tested on: Salmonella typhimurium; test: Mutagenicity in Salmonella typhimurium TA100 at 5 mg/ml after 48 hrs by AMES MPF assay in absence of Sprague-Dawley rat liver microsomal S9 fraction relative to baseline; type: toxicity, organism-based; conditions: salmonella enterica subsp. enterica serovar typhimurium; how it was run: as §1

Compound	fold change (FC)
Fc1ccc(C2CC(c3ccc(Cl)s3)=NN2c2nc(-c3ccc(Br)cc3)cs2)cc1 (stereo not drawn)	2

tested on: Salmonella typhimurium; test: Mutagenicity in Salmonella typhimurium TA100 at 2.5 mg/ml after 48 hrs by AMES MPF assay in absence of Sprague-Dawley rat liver microsomal S9 fraction relative to baseline; type: toxicity, organism-based; conditions: salmonella enterica subsp. enterica serovar typhimurium; how it was run: as §1

Compound	fold change (FC)
Fc1ccc(C2CC(c3ccc(Cl)s3)=NN2c2nc(-c3ccc(Br)cc3)cs2)cc1 (stereo not drawn)	0.33

tested on: Salmonella typhimurium; test: Mutagenicity in Salmonella typhimurium TA98 at 0.3125 mg/ml after 48 hrs by AMES MPF assay in presence of Sprague-Dawley rat liver microsomal S9 fraction relative to baseline; type: toxicity, organism-based; conditions: salmonella enterica subsp. enterica serovar typhimurium; how it was run: as §1

Compound	fold change (FC)
Fc1ccc(C2CC(c3ccc(Cl)s3)=NN2c2nc(-c3ccc(Br)cc3)cs2)cc1 (stereo not drawn)	0.81

tested on: Aspergillus parasiticus; test: Antifungal activity against Aspergillus parasiticus NRRL 465 after 72 hrs by broth microdilution assay; type: functional; conditions: NRRL 465, 72 h
How it was run: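 Compounds dissolved in DMSO, diluted in sterile distilled water from 4 to 0.0039 mg/mL. Molds grown on PDA at 25 °C for 5 days, suspended in double-strength PDB at 10⁵ spores/mL. Incubated at 25 °C for 72 h; mycelial growth read under stereo microscope. MIC = lowest concentration inhibiting visible growth. Ketoconazole reference.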

Compound	MIC
Fc1ccc(C2CC(c3ccc(Cl)s3)=NN2c2nc(-c3ccc(Br)cc3)cs2)cc1 (stereo not drawn)	250 µg/mL (≈ 482 µM)

tested on: Salmonella typhimurium; test: Mutagenicity in Salmonella typhimurium TA100 at 0.3125 mg/ml after 48 hrs by AMES MPF assay in absence of Sprague-Dawley rat liver microsomal S9 fraction relative to baseline; type: toxicity, organism-based; conditions: salmonella enterica subsp. enterica serovar typhimurium; how it was run: as §1

Compound	fold change (FC)
Fc1ccc(C2CC(c3ccc(Cl)s3)=NN2c2nc(-c3ccc(Br)cc3)cs2)cc1 (stereo not drawn)	1

tested on: Salmonella typhimurium; test: Mutagenicity in Salmonella typhimurium TA100 at 1.25 mg/ml after 48 hrs by AMES MPF assay in absence of Sprague-Dawley rat liver microsomal S9 fraction relative to baseline; type: toxicity, organism-based; conditions: salmonella enterica subsp. enterica serovar typhimurium; how it was run: as §1

Compound	fold change (FC)
Fc1ccc(C2CC(c3ccc(Cl)s3)=NN2c2nc(-c3ccc(Br)cc3)cs2)cc1 (stereo not drawn)	0

tested on: [Candida] zeylanoides; test: Antifungal activity against Candida zeylanoides NRLL Y 1774 after 48 hrs by broth microdilution assay; type: functional; conditions: Dujonia zeylanoides, NRLL Y 1774, 48 h; how it was run: as §2

Compound	MIC
Fc1ccc(C2CC(c3ccc(Cl)s3)=NN2c2nc(-c3ccc(Br)cc3)cs2)cc1 (stereo not drawn)	250 µg/mL (≈ 482 µM)

tested on: A549; test: Antiproliferative activity against human A549 cells after 24 hrs by XTT assay; type: functional, cell-based; conditions: A549, 24 h
How it was run: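 A549 cells in RPMI and NIH/3T3 cells in DMEM, each with fetal calf serum, antibiotics and 7.5% NaHCO₃, at 37 °C, 5% CO₂. Seeded at 20,000 cells/well, 24 h, then compounds added in medium at 500–3.9 doses (final DMSO <0.1%) for 24 h. XTT read after 3 h at 480 nm (ref 680 nm). IC₅₀ by non-linear regression; triplicates; cisplatin control.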

Compound	IC50
Fc1ccc(C2CC(c3ccc(Cl)s3)=NN2c2nc(-c3ccc(Br)cc3)cs2)cc1 (stereo not drawn)	62.5 µg/mL (≈ 120 µM)

tested on: Salmonella typhimurium; test: Mutagenicity in Salmonella typhimurium TA100 at 1.25 mg/ml after 48 hrs by AMES MPF assay in presence of Sprague-Dawley rat liver microsomal S9 fraction relative to baseline; type: toxicity, organism-based; conditions: salmonella enterica subsp. enterica serovar typhimurium; how it was run: as §1

Compound	fold change (FC)
Fc1ccc(C2CC(c3ccc(Cl)s3)=NN2c2nc(-c3ccc(Br)cc3)cs2)cc1 (stereo not drawn)	5.08

tested on: Salmonella typhimurium; test: Mutagenicity in Salmonella typhimurium TA98 at 0.156 mg/ml after 48 hrs by AMES MPF assay in absence of Sprague-Dawley rat liver microsomal S9 fraction relative to baseline; type: toxicity, organism-based; conditions: salmonella enterica subsp. enterica serovar typhimurium; how it was run: as §1

Compound	fold change (FC)
Fc1ccc(C2CC(c3ccc(Cl)s3)=NN2c2nc(-c3ccc(Br)cc3)cs2)cc1 (stereo not drawn)	0
